The compounds below were run against Thymidylate synthase (Homo sapiens, UniProt P04818) (assay: Inhibition of purified human thymidylate synthase (TS) isolated from an Escherichia coli harboring a plasmid with thy A gene cloned from SV40 transformed human fibroblast cells).
Method in brief: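 Purified recombinant human TS, expressed in E. coli from a thyA gene cloned from SV40-transformed human fibroblasts. Inhibition was measured by a modified tritium-release assay. Ki was estimated by treating compounds as tight-binding noncompetitive inhibitors.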

Chain of Thymidylate synthase (P04818 whole entry): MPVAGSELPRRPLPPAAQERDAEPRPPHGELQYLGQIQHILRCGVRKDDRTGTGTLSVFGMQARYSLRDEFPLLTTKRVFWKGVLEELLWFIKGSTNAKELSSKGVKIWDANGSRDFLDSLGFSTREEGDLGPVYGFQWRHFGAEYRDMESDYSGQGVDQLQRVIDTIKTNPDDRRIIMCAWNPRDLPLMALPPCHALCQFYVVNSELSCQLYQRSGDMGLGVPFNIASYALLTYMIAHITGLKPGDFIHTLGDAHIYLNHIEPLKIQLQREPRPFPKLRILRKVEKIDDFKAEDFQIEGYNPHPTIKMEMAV

Ki [nM] | SMILES
16400 | Nc1nc2ccc3cc(S(=O)(=O)Nc4ccc(C(=O)N[C@@H](CCC(=O)O)C(=O)O)cc4)c(Br)cc3c2c(=O)[nH]1
100 | Nc1nc(O)c2c(ccc3ccc(NS(=O)(=O)c4ccc(C(=O)N[C@@H](CCC(=O)O)C(=O)O)cc4)cc32)n1
20 | Nc1nc(O)c2c(ccc3ccc(Br)cc32)n1
